From article PMC5079537 (Cancer cell, 2016)

Experiments:
p53 in EU-1 cells [1] = assay: Western blot for p53 expression; type: cell-based, human; settings: 1 μM MX3 or 10 μM MX69, 2 to 8 hr after treatment
[2] = system: Hsd:ICR (CD-1) normal mice; assay: Maximum tolerated dose; type: in vivo; settings: doses between 25 and 200 mg/kg i.p., 3 days/week x 2 courses
MDM2 RING protein [3] = target: T1, MDM2 RING protein (Homo sapiens, UniProt Q00987); assay: ITC binding assay; settings: read-out: binding Kd to MDM2 RING protein
[4] = system: Hsd:ICR (CD-1) normal mice; settings: 100 mg/kg
p53 in EU-1 cells [5] = assay: CHX pulse-chase assay, p53 turnover; type: cell-based, human; settings: control less than 30 min
MYCN IRES = assay: Dicistronic reporter assay, control IRES; type: cell-based
[6] = system: human normal bone marrow mononuclear (NBMM) cells; assay: WST cytotoxic assay on normal bone marrow cells; type: cell-based
Procedure, shortened: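 Normal human bone marrow mononuclear cells came from five consenting donors under IRB approval. Cells in 96-well plates got a range of test compound concentrations for 20 hr, then WST (25 μg/well) for another 4 hr. OD read at 450 nm against 620 nm reference. Mean ± SD of three independent experiments.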

[7] = system: endogenous MDM2 in cancer cells; assay: IP-Western blot for ubiquitination of endogenous MDM2; type: cell-based, human
Procedure, shortened: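 EU-1 cells treated with 10 μM test compound or a control compound. Lysed in Tris pH 7.6/NaCl/NP-40 buffer with protease and phosphatase inhibitors, cleared, then immunoprecipitated with anti-MDM2 on protein G/protein A-agarose. Immunoprecipitates run on SDS-PAGE, transferred to nitrocellulose, probed with anti-ubiquitin and detected by chemiluminescence.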

[8] = system: 12 cancer cell lines (6 ALL and 6 NB); type: cell-based; settings: 24 hr
[9] = system: NBMM cells (normal human hematopoiesis); assay: Clonogenic analyses for CFU-GM and BFU-E; type: cell-based; settings: colonies after 14 days
EU-1 cells = assay: Annexin-V FITC staining for apoptosis; type: cell-based, human; settings: 10 μM
Procedure, shortened: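 EU-1 cells treated with 10 μM test compound were washed in PBS and stained with FITC-annexin V and 7-AAD using a kit per the maker's protocol. Read by fluorescence microscopy (annexin V green, 7-AAD red) and by flow cytometry. For flow quantitation, cells were treated for 24 hr. Mean of three independent experiments, bars ± SD.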

[10] = system: EU-1 leukemia cells in SCID mice; assay: EU-1 leukemia xenograft in SCID mice; type: in vivo
MDM2 in EU-1 cells = assay: CHX pulse-chase assay, MDM2 turnover; type: cell-based, human; settings: 10 μM for 4 hr, control greater than 90 min
[11] = system: MDM2 and XIAP expression in ALL and NB cells; assay: Western blot for MDM2 and XIAP expression in cancer cells; type: cell-based, human
Procedure, shortened: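 MDM2-overexpressing ALL lines (EU-1, EU-3) and NB lines (SH-EP1, NB-1691) were treated with test compounds for 24 hr. Time-course and dose-response runs were done in EU-1. Lysis was in Tris pH 7.6/NaCl/1% NP-40 buffer with phosphatase and protease inhibitors. Lysates were resolved by SDS-PAGE, transferred to nitrocellulose, probed for MDM2 and XIAP, and detected by chemiluminescence.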

XIAP IRES [12] = assay: Dicistronic reporter assay; type: cell-based; settings: dicistronic plasmid pRL-xi-FL
MDM2 RING protein [13] = target: T1, MDM2 RING protein; assay: Fluorescent titration binding assay
Procedure, shortened: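 Binding to GST-MDM2 RING protein measured by fluorescence titration, using the protein's intrinsic fluorescence (excitation 280 nm, emission 335 nm). Protein titrated with increasing test compound concentrations. Relative change in fluorescence intensity traced and normalised to derive binding Kd.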

[14] = system: caspases 3, 7 and 9, PARP; assay: Western blot and ELISA for caspase activation and PARP cleavage; type: cell-based, human; settings: ALL and NB cells
Procedure, shortened: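 Western blot of caspase-3 activation and PARP cleavage in cancer cells treated with test compounds at 1 or 10 μM, or a control compound at 10 μM, over a time course. Cells were lysed in 50 mM Tris pH 7.6, 150 mM NaCl, 1% NP-40 with phosphatase and protease inhibitors. Lysates were run on SDS-PAGE, transferred to nitrocellulose, probed with specific antibodies and detected by chemiluminescence.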

XIAP IRES [15] = assay: Fluorescent titration binding assay; settings: read-out: binding Kd to XIAP IRES
Procedure, shortened: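 Fluorescence-labelled XIAP IRES RNA (excitation 485 nm, emission 530 nm) titrated with increasing test compound concentrations. Relative change in fluorescence intensity traced and normalised to derive binding Kd.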

T1 sequence (Q00987 438-479 limits assumed): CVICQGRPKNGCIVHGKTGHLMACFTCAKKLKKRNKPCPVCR

For `Cc1ccc(NS(=O)(=O)c2ccc3c(c2)C2C=CCC2C(c2ccc(C(=O)O)cc2)N3)cc1C` (stereo not drawn) [MX69], which p53 protein levels (p53 in EU-1 cells [1]) is on record?
Its p53 protein levels is “significantly increased”.

What about the “tolerability, deaths by day 30” value [2] of the same molecule?
The value was “well tolerated, with no deaths”.

And the Kd (MDM2 RING protein [3])?
The Kd was 2750 nM.

What about the ALT [4] of the same molecule?
Its ALT is “no significant increases”.

And the AST [4]?
Its AST is “no significant increases”.

What about the BUN [4] of the same molecule?
Its BUN is “no significant increases”.

And the PLT [4]?
The PLT was “no significant decreases”.

And the WBC [4]?
The WBC was “no significant decreases”.

And the “histopathology of heart, liver and kidney” value [4]?
Its value is “no evidence of toxicity”.

And the p53 half-life (p53 in EU-1 cells [5])?
Its p53 half-life is “remarkably increased”.

And the “activity on the MYCN IRES” value (MYCN IRES)?
Its value is “no activity”.

What about the “cell survival of NBMM” value ([6]; 2–8 μM for 24 hr) of the same molecule?
The value was “over 90%”.

What about the “ubiquitination of endogenous MDM2” value [7] of the same molecule?
Its value is “induced ubiquitination”.

What about the cytotoxic effect [8] of the same molecule?
Its cytotoxic effect is “significant cytotoxic effect”.

And the “inhibitory effect on BFU-E” value ([9]; 10 μM)?
The value was “little inhibitory effect”.

What about the “inhibitory effect on CFU-GM” value ([9]; 10 μM) of the same molecule?
The value was “little inhibitory effect”.

And the Annexin-V positive cells (EU-1 cells)?
Its Annexin-V positive cells is “over 90%”.

And the “mice that died within 98–143 days after inoculation” value ([10]; 50 mg/kg i.p.)?
Its value is “Forty”.

What about the “mice that died within 98–143 days after inoculation” value ([10]; 75 mg/kg i.p.) of the same molecule?
The value was 20%.

And the “adverse effects (body weight, fur pattern)” value ([10]; up to 40-days post-treatment)?
Its value is “no adverse effects”.

What about the MDM2 half-life (MDM2 in EU-1 cells) of the same molecule?
Its MDM2 half-life is < 30 min.

And the “inhibition of MDM2 and XIAP protein expression” value [11]?
Its value is “inhibited expression of both MDM2 and XIAP”.

And the “XIAP IRES-mediated translation of firefly luciferase” value (XIAP IRES [12])?
Its value is “inhibited”.

What about the Kd (MDM2 RING protein [13]; read-out: binding Kd to MDM2 RING protein) of the same molecule?
The Kd was 2340 nM.

And the “activation of caspases 3, 7 and 9 and cleavage of PARP” value [14]?
The value was “activation of these caspases and cleavage of PARP were detected”.

With `O=C1c2c(O)ccc(O)c2C(=O)c2c(NCCNCCO)ccc(NCCNCCO)c21` [MX3, mitoxantrone, reference compound] as the molecule, how does the “cell survival of NBMM” value ([6]; 2 μM, 24 hr) read?
Its value is “about 50%”.

And the “ubiquitination of endogenous MDM2” value [7]?
The value was “induced ubiquitination”.

What about the cytotoxic effect [8] of the same molecule?
The cytotoxic effect was “most potent cytotoxic effect”.

What about the “inhibitory effect on BFU-E” value ([9]; 1 μM) of the same molecule?
The value was “severe inhibitory effects”.

What about the “inhibition of MDM2 and XIAP protein expression” value [11] of the same molecule?
The value was “inhibited expression of both MDM2 and XIAP”.

What about the “binding to MDM2 RING protein” value (MDM2 RING protein [13]) of the same molecule?
Its value is “neither of these leads bound”.

And the “activation of caspases 3, 7 and 9 and cleavage of PARP” value [14]?
Its value is “activation of these caspases and cleavage of PARP were detected”.

And the Kd (XIAP IRES [15])?
The Kd was 5260 nM.
